Measured values: publication PMC5023007 (Bioorganic & medicinal chemistry, 2016)

Biological target: LPA2 (Homo sapiens, UniProt Q9HBW0)
Test: Calcium mobilization assay, potentiation of LPA effect at LPA2
Format: cell-based
Settings: supplemental figure

LPA2, sequence (Q9HBW0 whole entry, species assumed): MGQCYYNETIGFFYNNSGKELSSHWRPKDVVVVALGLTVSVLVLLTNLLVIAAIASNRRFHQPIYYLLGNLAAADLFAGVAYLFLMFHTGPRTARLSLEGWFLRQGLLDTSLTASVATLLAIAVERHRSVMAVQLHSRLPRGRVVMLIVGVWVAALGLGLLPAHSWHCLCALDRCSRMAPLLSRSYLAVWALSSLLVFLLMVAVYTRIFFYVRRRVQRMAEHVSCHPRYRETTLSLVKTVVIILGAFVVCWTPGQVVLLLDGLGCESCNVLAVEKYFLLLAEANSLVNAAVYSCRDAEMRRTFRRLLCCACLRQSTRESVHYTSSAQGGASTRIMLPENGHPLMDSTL

| SMILES | potentiation of LPA effects at LPA2 |
| --- | --- |
| O=C(COc1cc(Cl)cc(Cl)c1)N1CCN(c2cccc([N+](=O)[O-])c2)CC1 [Analog 22, 2-(3,5-dichlorophenoxy)-1-(4-(3-nitrophenyl)piperazin-1-yl)ethanone] | modest potentiation of LPA effects at LPA2 |

Biological target: T1, ATX (Homo sapiens, UniProt Q13822)
Test: ATX activity assay with FS-3 substrate
Format: biochemical
Settings: 10 μM compound, 10 nM ATX, 1 μM FS-3
Method in brief: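 Purified human FLAG-tagged ATX at 10 nM with 10 µM test compound and 1 µM FS-3 in 50 mM Tris pH 8.0, 30 µM BSA, 1 mM CaCl2, 1 mM MgCl2, 5 mM KCl, 140 mM NaCl. Fluorescence (ex 485/em 520 nm) was read every 2 min for 60 min at 37°C, in triplicate. Signal was normalized to no-ATX (0%) and ATX-without-compound (100%). Interference was checked with 100 nM carboxyfluorescein ± compound.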

| SMILES | FS-3 Inhibition (%) |
| --- | --- |
| CC(C)(C)CN(Cc1cccc(CN)c1)C(=O)c1ccc(-c2ccc(F)cc2)nc1 [GRI 792685] | false positive |

Same assay, conditions: read-out: FS-3 Inhibition (%), 10 μM compound, 10 nM ATX, 1 μM FS-3

| SMILES | inhibition at 10 µM |
| --- | --- |
| COc1ccc2c(c1)C(NCc1cc(OC)c(OC)cc1N)CCO2 (stereo not shown) [GRI 93694] | 48 ± 4.4% |
| CC(=O)OC1(C(=O)COC(=O)c2ccco2)CC2CCC3C4C=CC(=O)CC4(C)CCC3C2(C)C1 (stereo not shown) [GRI 519441] | 59.7 ± 1.7% |
| O=C(CCCOc1ccc(Cl)cc1Cl)N1CCN(c2ccc([N+](=O)[O-])cc2)CC1 [GRI 392104] | 65.5 ± 3.2% |
| CCCCCCCCCCCCCC(=O)NC(CCC(=O)O)C(=O)O (stereo not shown) [GRI 96880] | 54.1 ± 0.2% |

Biological target: T1, ATX
Test: ATX activity assay with pNP-TMP substrate
Format: biochemical
Settings: read-out: pNP-TMP Inhibition (%)
Method in brief: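 Runs were in triplicate with human FLAG-fusion ATX, purified, at 10 nM, 10 µM test compound and 1 mM pNP-TMP. Buffer was 50 mM Tris pH 8.0 containing 30 µM BSA, 1 mM CaCl2, 1 mM MgCl2, 5 mM KCl and 140 mM NaCl. Absorbance at 405 nm was read every 2 min over 60 min at 37°C. Values were scaled between no-enzyme (0%) and uninhibited enzyme (100%). Interference control used 100 µM para-nitrophenol ± compound.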

| SMILES | inhibition at 10 µM |
| --- | --- |
| O=C(COc1ccccc1Cl)N1CCN(c2ccc([N+](=O)[O-])cc2)CC1 [Analog 23, 2-(2-chlorophenoxy)-1-(4-(4-nitrophenyl)piperazin-1-yl)ethanone] | -11.9 ± 1.3% |
| O=C(COc1ccc(Cl)cc1Cl)N1CCN(c2ccc([N+](=O)[O-])cc2)CC1 [Analog 32, 2-(2,4-dichlorophenoxy)-1-(4-(4-nitrophenyl)piperazin-1-yl)ethanone] | -14.9 ± 4.7% |
| O=C(O)c1ccc(N2CCN(C(=O)COc3cccc(F)c3)CC2)cc1 [Analog 60, 4-(4-(2-(3-fluorophenoxy)acetyl)piperazin-1-yl)benzoic acid] | -36.5 ± 6.3% |
| O=C(O)c1ccc(N2CCN(C(=O)COc3ccccc3F)CC2)cc1 [Analog 57, 4-(4-(2-(2-fluorophenoxy)acetyl)piperazin-1-yl)benzoic acid] | -12 ± 6% |
| O=C(COc1ccccc1F)N1CCN(c2cccc([N+](=O)[O-])c2)CC1 [Analog 13, 2-(2-fluorophenoxy)-1-(4-(3-nitrophenyl)piperazin-1-yl)ethanone] | -14.7 ± 2.9% |
| O=C(COc1ccc(F)cc1)N1CCN(c2ccc([N+](=O)[O-])cc2)CC1 [Analog 30, 2-(4-fluorophenoxy)-1-(4-(4-nitrophenyl)piperazin-1-yl)ethanone] | -12.1 ± 1.2% |
| O=C(O)c1ccc(N2CCN(C(=O)COc3cccc(C(F)(F)F)c3)CC2)cc1 [Analog 61, 4-(4-(2-(3-(trifluoromethyl)phenoxy)acetyl)piperazin-1-yl)benzoic acid] | -11.4 ± 2.6% |
| O=C(COc1cccc(F)c1)N1CCN(c2ccc([N+](=O)[O-])cc2)CC1 [Analog 27, 2-(3-fluorophenoxy)-1-(4-(4-nitrophenyl)piperazin-1-yl)ethanone] | -14.1 ± 2.3% |
| CC(=O)OC1(C(=O)COC(=O)c2ccco2)CC2CCC3C4C=CC(=O)CC4(C)CCC3C2(C)C1 (stereo not shown) [GRI 519441] | -45.4 ± 2.5% |
| O=C(COc1ccccc1F)N1CCN(c2ccc([N+](=O)[O-])cc2)CC1 [Analog 24, 2-(2-fluorophenoxy)-1-(4-(4-nitrophenyl)piperazin-1-yl)ethanone] | -22.7 ± 4.2% |
